Source: PubChem BioAssay
Only some compounds are listed: those with a hit (about 2.1% of all), similar ones and a draw of the others.
SUMO1-SIM PPI: modulators of human SUMO1-mediated protein-protein interactions | SUMO1 binding to a labelled peptide, TR-FRET, 1 h | inhibition, % at 20 µM | P63165 | hit rate 0.33% among 360,000; in the data active means inhibition above about 37%
GRK2 inh: human GRK2 inhibition via aptamer displacement; inhibition of aptamer binding, % at 10 µM; P25098; bead flow cytometry, FAM-aptamer displacement from GRK2; hit rate 0.59% among 330,000;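 active means inhibition of aptamer binding above 40%, roughly 3 SD of noise, on plates passing a quality check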;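 further: median bead fluorescence of bound FAM aptamer so fluorescent compounds give negative values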
Target sequence (P25098 whole entry, looked up): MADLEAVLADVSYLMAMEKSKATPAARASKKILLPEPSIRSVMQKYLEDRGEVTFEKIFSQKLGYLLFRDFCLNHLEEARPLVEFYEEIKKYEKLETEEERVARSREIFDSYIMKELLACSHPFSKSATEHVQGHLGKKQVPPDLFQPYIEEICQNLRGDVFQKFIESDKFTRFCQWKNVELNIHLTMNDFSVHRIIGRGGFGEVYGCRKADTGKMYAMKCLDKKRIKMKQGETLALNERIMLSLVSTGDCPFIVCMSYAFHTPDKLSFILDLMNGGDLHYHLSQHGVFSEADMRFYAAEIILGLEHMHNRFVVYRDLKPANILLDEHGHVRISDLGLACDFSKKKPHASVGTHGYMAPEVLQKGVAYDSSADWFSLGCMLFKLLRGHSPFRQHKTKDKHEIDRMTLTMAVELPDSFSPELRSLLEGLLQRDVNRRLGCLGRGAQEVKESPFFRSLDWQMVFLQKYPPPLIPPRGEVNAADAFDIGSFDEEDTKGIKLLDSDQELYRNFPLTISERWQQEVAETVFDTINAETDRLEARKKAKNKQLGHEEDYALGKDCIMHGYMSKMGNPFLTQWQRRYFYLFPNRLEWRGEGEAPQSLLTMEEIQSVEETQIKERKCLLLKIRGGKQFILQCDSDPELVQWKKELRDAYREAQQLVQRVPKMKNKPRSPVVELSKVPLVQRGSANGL
Scp-1 inhibitor: Scp-1 (human) phosphatase inhibition | Recombinant Scp1, phosphopeptide, malachite green phosphate absorbance | hit rate 0.88% among 340,000 | inhibition, % at 20 µM | AID 493091;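 active means inhibition above about 50% at 20 µM, limit read from the data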
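System: truncated SCP-1 phosphatase (76-261aa); medium: Tris acetate buffer pH 5.5 with MgCl2 and Tween-20; incubation: 45 min room-temperature reaction, 5 min colour, 30 min stabiliser; compound: single 20 µM dose, 1% DMSO; reagent: Phosphorylated 17-residue peptide substrate; read-out: % inhibition at 20 µM; technique: colorimetric free-phosphate detection, absorbance 630 nm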
STEP inh: STEP (human) phosphatase inhibition. P54829. recombinant STEP, OMFP fluorogenic substrate, fluorescence. inhibition, % at 20 µM. hit rate 0.25% among 360,000. AID 588621;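 active means inhibition at 20 µM, scaled per plate between control wells, above about 37%, limit read from the data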
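Material: STEP (striatal-enriched tyrosine phosphatase) enzyme, cell-free; Compound dosing: 20 µM single dose in 1% DMSO; Technique: fluorescence read at 480 nm ex / 540 nm em; Times: reaction 20 min, ambient temperature; Medium: 50 mM Bis-Tris pH 6.0 with 2.5 mM DTT and 0.005% Tween 20; Also added: OMFP at 25 µM.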
DNMT1 block: blocks human DNA methyltransferase DNMT1 | inhibition (reported as % activation of signal), % at 10 µM | hit rate 0.83% among 360,000 | DNMT1 molecular beacon, Hinp1I cleavage, fluorescence; in the data active means inhibition above about 50%
LMPTP inh: blocks human LMPTP phosphatase | P24666 | recombinant LMPTP-A, OMFP fluorogenic substrate, fluorescence intensity | inhibition, % at 20 µM | hit rate 0.22% among 360,000;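 active means compounds that cut the enzyme signal by at least half of the control window in the single-dose screen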
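test system = LMPTP-A | amount = 0.625 nM LMPTP-A final | reagent = fluorogenic phosphatase substrate OMFP at 400 µM final | incubation = 50 min at room temperature | benchmarks = no-enzyme low control, uninhibited high control | medium = Bis-Tris pH 6.0, DTT, detergent | signal = fluorescence intensity of OMFP turnover product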
Large screens that a line does not name were inactive.

C#CCOCCOCCOCCNc1nc(N2CCN(C(=O)CCCCCCCCCCNC(=O)[C@H]([C@@H](C)CC)n3cc(CCCCCN)nn3)CC2)nc(N2CCN(C(=O)CCCCCCCCCCNC(=O)[C@H]([C@@H](C)CC)n3cc(CCCCN=C(N)N)nn3)CC2)n1	SUMO1-SIM PPI 78.6 (no result: Scp-1 inhibitor)
O=C(COc1ccc2ccccc2c1Br)N1CCCCC1	GRK2 inh 87
Cn1ccnc1C(O)c1cccc(OCc2ccccc2)c1 (centres undefined)	none
CN(CC(=O)NCC1CCCO1)S(=O)(=O)c1ccc2ccccc2c1 (centres undefined)	none (no result: GRK2 inh, Scp-1 inhibitor)
O=c1c(-c2ccc(Br)cc2)coc2c(CN3CCCCC3)c(O)ccc12	none (no result: GRK2 inh)
COc1cccc2c1NC(C(=O)O)C1CC=CC21 (centres undefined)	SUMO1-SIM PPI 52, GRK2 inh 100, Scp-1 inhibitor 74, STEP inh 70, DNMT1 block 98, LMPTP inh 52
COc1ccc(NC(=O)c2c[nH]c(=O)n(-c3ccc(C)c(C)c3)c2=O)cc1OC	none
Cc1ccc(C2=C(O)C(=O)C(c3ccc(C)cc3)=C(O)C2=O)cc1	none (no result: GRK2 inh)
N#Cc1ccccc1S(=O)(=O)N1CCN(C(=O)C2CCCC2)CC1	none
CC(=O)c1c(C)[nH]c(C(=O)OCC(=O)Nc2ccc3[nH]c(=O)[nH]c3c2)c1C	SUMO1-SIM PPI 61
CN(C(=S)NC(=O)C12CC3CC(CC(C3)C1)C2)c1ccc(O)cc1	GRK2 inh 59
COc1ccc(CNC[C@H]2O[C@@H](n3ccc(=O)[nH]c3=O)[C@H](O)[C@@H]2O)cc1	none (no result: GRK2 inh, Scp-1 inhibitor)
CN1CCN(C2=C(Cl)C(=O)c3ccccc3C2=O)CC1	SUMO1-SIM PPI 62, DNMT1 block 87 (no result: GRK2 inh)
COc1cccc2c1C(=O)c1c(O)c3c(c(O)c1C2=O)C[C@@](O)(C(=O)CO)C[C@@H]3OC1CC(N)C(O)C(C)O1 (some centres undefined)	SUMO1-SIM PPI 92 (no result: GRK2 inh)
CCN1C(=NCCc2ccccn2)N[C@@H](c2cccc(F)c2)C(C(=O)OC)=C1C	none
CCc1ccc2[nH]c3nc(N/N=C/c4ccc(O)cc4O)nnc3c2c1	DNMT1 block 62
COc1ccccc1Cc1c(-c2ccco2)nc2c(C)cc(Br)cn12	DNMT1 block 62 (no result: GRK2 inh, Scp-1 inhibitor)
O=C1C(=Cc2cn(-c3ccccc3)nc2-c2ccc(OCc3ccc(Cl)cc3)cc2)SC(=S)N1CCS(=O)(=O)O	SUMO1-SIM PPI 109.8, LMPTP inh 93.7 (no result: GRK2 inh, Scp-1 inhibitor)
COC(=O)[C@@]12C[C@@H](CC(=O)NCc3cccc(C(F)(F)F)c3)C(=O)N(Cc3ccc4c(c3)OCO4)C1=CCC(C)(C)C2	none (no result: GRK2 inh, Scp-1 inhibitor, STEP inh, DNMT1 block)
CCOC(=O)c1c(NC(=O)CSc2nnc(-c3ccccc3)o2)sc(C(C)=O)c1C	none
COc1cc(CN2C[C@@H](CO)O[C@@H](n3cnc4c(NCC(C)C)ncnc43)C2)cc(OC)c1OC	none (no result: GRK2 inh, Scp-1 inhibitor)
Cc1nc2ccc(S(=O)(=O)NCC(=O)NCCN3CCCCCC3)cc2s1	SUMO1-SIM PPI 46
CC(C)N1CC(=O)N2CSCC2C1=O (centres undefined)	none (no result: GRK2 inh, Scp-1 inhibitor, STEP inh, DNMT1 block)
COc1ccc2nc3cc(Cl)ccc3c(Nc3ccc(O)c(CN4CCN(C)CC4)c3)c2c1	DNMT1 block 68 (no result: GRK2 inh)
C#CCOCCOCCOCCNc1nc(N2CCN(C(=O)CCCCCCCCCCNC(=O)[C@H]([C@@H](C)CC)n3cc(CCCCCN)nn3)CC2)nc(N2CCN(C(=O)CCCCCCCCCCNC(=O)[C@H](CO)n3cc(CCCCCN)nn3)CC2)n1	none
Cc1ccc(N2CCN(C(C(=O)Nc3c(C)cccc3C)c3cccc(F)c3)CC2)cc1 (centres undefined)	none (no result: GRK2 inh, Scp-1 inhibitor, STEP inh, DNMT1 block)
COC(=O)c1ccc(C(=O)Nc2ccc(N)cc2N)cc1	SUMO1-SIM PPI 47
COc1ccccc1/C=C/C=N/NC(=O)CC1C(=O)NN=C1C (centres undefined)	none
CCOc1ccc(-c2nnc(-c3snc(-c4ccc(F)cc4)c3N=CN(C)C)o2)cc1	SUMO1-SIM PPI 47.1
CNS(=O)(=O)c1ccc(CNC[C@H]2O[C@@H](n3cnc4c(=O)[nH]c(N)nc43)[C@H](O)[C@@H]2O)cc1	none (no result: GRK2 inh, Scp-1 inhibitor)
COc1cccc(NC(=O)CN(C)C(=O)c2cc3c(s2)CCC3)c1	Scp-1 inhibitor 60.0 (no result: SUMO1-SIM PPI, STEP inh, DNMT1 block, LMPTP inh)
COc1ccc2cc3[n+](cc2c1O)CCc1cc2c(cc1-3)OCO2	LMPTP inh 64.3 (no result: GRK2 inh, Scp-1 inhibitor, STEP inh, DNMT1 block)
O=C(C(Br)=Cc1ccccc1)c1ccccc1	none (no result: GRK2 inh)
CCCNC(=O)Nc1ccc2c(c1)OC[C@H](C)N(C(=O)C1CCCCC1)C[C@@H](C)[C@H](OC)CN(C)C2=O	none (no result: GRK2 inh, Scp-1 inhibitor, STEP inh, DNMT1 block)
Cc1[nH]ccc(=O)c1Cc1c(Cl)cccc1Cl	LMPTP inh 78.2
Nc1c(C(=O)NCC2CCCO2)sc2nc3c(c(-c4ccco4)c12)CC/C3=C\c1ccco1 (centres undefined)	SUMO1-SIM PPI 68.9, Scp-1 inhibitor 80.7, STEP inh 37.2, DNMT1 block 101.3, LMPTP inh 69.7 (no result: GRK2 inh)
O=C(CN1C(=O)NC2(CCCC2)C1=O)Nc1cc(Cl)ccc1Oc1ccccc1	SUMO1-SIM PPI 40
O=C(NCc1cccnc1)C1CCN(C(=O)c2ccc(Cl)cc2Cl)CC1	none
Cc1ccc(-n2c(N)c(C(=O)N3CCN(C)CC3)sc2=S)cc1	STEP inh 96
COc1ccc(CNC(=O)c2cc3cc(OC)ccc3oc2=O)cc1	none
O=C(O)CCCCCNc1nc(-c2ccccc2)nc2ccccc12	LMPTP inh 59
O=C(NCCc1ccccc1)Nc1nnc([C@@H]2C[C@H](O)[C@@H](CO)O2)s1	none (no result: GRK2 inh, Scp-1 inhibitor)
CC(=O)N(C)C[C@H]1Oc2ncc(Br)cc2C(=O)N([C@H](C)CO)C[C@@H]1C	none (no result: GRK2 inh, Scp-1 inhibitor)
CCN(CC(=O)Nc1c(F)cccc1F)C(=O)CCCSc1nc2ccccc2[nH]1	none (no result: GRK2 inh, Scp-1 inhibitor)
O=C(CCS(=O)(=O)c1ccc(F)cc1)Nc1nc(-c2ccncc2)cs1	STEP inh 57
COCC(=O)N[C@H]1C=C[C@@H](CC(=O)OC)O[C@@H]1CO	none (no result: GRK2 inh, Scp-1 inhibitor, STEP inh, DNMT1 block)
COc1ccc(OCc2cc(C(=O)O)c(C)o2)cc1	GRK2 inh 64 (no result: SUMO1-SIM PPI, Scp-1 inhibitor, STEP inh, DNMT1 block, LMPTP inh)
Cc1c(/C=N/Nc2ccc([N+](=O)[O-])cn2)c2ccccc2n1Cc1ccccc1	DNMT1 block 51
C=C1c2cccc(O)c2C(O)=C2C(=O)[C@]3(O)C(O)=C(C(N)=O)C(=O)[C@@H](N(C)C)[C@@H]3[C@@H](O)[C@H]12	SUMO1-SIM PPI 72.0, DNMT1 block 90.3, LMPTP inh 87.9
CCc1ccc(/C=C2/SC(=S)N(CCC(=O)Nc3ccc(C(=O)O)cc3)C2=O)cc1	SUMO1-SIM PPI 85, LMPTP inh 62 (no result: Scp-1 inhibitor)
Cc1ccc(-c2nc(N)s[n+]2-c2ccccc2)cc1	Scp-1 inhibitor 88.4
COC(=O)c1ccccc1NC1=C/C(=N\S(=O)(=O)c2ccc(C(=O)O)cc2)c2ccccc2C1=O	SUMO1-SIM PPI 103, DNMT1 block 81
CCOC(=O)c1c(C)nc2sc3c(c2c1-c1ccc(OC)cc1)NC(c1ccccc1)NC3=O (centres undefined)	SUMO1-SIM PPI 46.6
CC(=O)Nc1sc2c(c1-c1nc3ccccc3s1)CN(C(C)C)CC2	DNMT1 block 78
Cc1cc(C)n(Cc2ccc(C(=O)N/N=C/c3ccc(-c4ccc([N+](=O)[O-])cc4)o3)o2)n1	SUMO1-SIM PPI 104, Scp-1 inhibitor 102, STEP inh 99, DNMT1 block 98, LMPTP inh 97
Cc1ccc([N+](=O)[O-])c(NC(=O)COC(=O)CCNS(=O)(=O)c2cccs2)c1C	none (no result: GRK2 inh, Scp-1 inhibitor)
O=C(NC(c1ccc(F)cc1)c1ccc2ccccc2n1)C1CCN(Cc2cccc(C(F)(F)F)c2)CC1 (centres undefined)	none (no result: GRK2 inh, Scp-1 inhibitor)
COC(=O)C[C@@H]1CC[C@H](NC(=O)Nc2ccc(OC)cc2)[C@@H](CO)O1	none (no result: GRK2 inh, Scp-1 inhibitor, STEP inh, DNMT1 block)
COc1ccc(-c2oc3c(c2C#CC2(O)CCCCC2)C(OC)CCC3)cc1 (centres undefined)	none (no result: GRK2 inh, Scp-1 inhibitor, STEP inh, DNMT1 block)
